Data taken from ChEMBL document CHEMBL1828544, “Structural modification of honokiol, a biphenyl occurring in Magnolia officinalis: the evaluation of honokiol analogues as inhibitors of angiogenesis and for their cytotoxicity and structure-activity relationship” (J Med Chem, 2011).
Active and inactive are the calls of the source. The calls are words filed in the database; no cut-off is given here.

Tests used:
HUVEC = experiment: Antiproliferative activity against human HUVEC cells after 24 hrs by MTT assay; format: functional, cell-based
Outline: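 Primary HUVECs grown on gelatin in M-199 with 20% FBS, 10 ng/mL bFGF, 2 ng/mL VEGF, 5% CO2, 37 °C. Cells (5 × 10^3/well) exposed to a range of compound concentrations for 24 h. MTT added for 3 h, formazan dissolved in DMSO, absorbance read at 570 nm. IC50 from percentage growth versus untreated control.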

A549 = experiment: Antiproliferative activity against human A549 cells after 24 hrs by MTT assay; format: functional, cell-based; conditions: A549, 24 h
Outline: (§1)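 Cells (5 × 10^3/well) kept at 37 °C, 5% CO2 and treated with varied compound concentrations for 24 h. MTT given for a further 3 h, precipitate dissolved in DMSO, absorbance taken at 570 nm. IC50 calculated from percentage growth relative to untreated control.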

HepG2 = experiment: Antiproliferative activity against human HepG2 cells after 24 hrs by MTT assay; format: functional, cell-based; conditions: HepG2, 24 h; outline: as §1
[1] = Antiproliferative activity against mouse LL/2 cells after 24 hrs by MTT assay; format: functional, cell-based; conditions: Lewis lung carcinoma; outline: as §1
Danio rerio [2] = species: Danio rerio; experiment: Antiangiogenic activity in fli-1:enhanced GFP expressing transgenic zebrafish embryo assessed as inhibition of neovacularisation at 5 uM after 24 hrs relative to control; format: functional
Outline: (§2)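 fli-1:EGFP transgenic zebrafish embryos sorted at about 6 hpf (6 per well), exposed in embryo water to compound at 5–40 μM for 24 h. Then anesthetized with 0.05% 2-phenoxyethanol, photographed and quantified.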

Danio rerio [3] = species: Danio rerio; experiment: Antiangiogenic activity in fli-1:enhanced GFP expressing transgenic zebrafish embryo assessed as inhibition of neovacularisation at 10 uM after 24 hrs relative to control; format: functional; outline: as §2
Danio rerio [4] = species: Danio rerio; experiment: Antiangiogenic activity in fli-1:enhanced GFP expressing transgenic zebrafish embryo assessed as inhibition of neovacularisation at 20 uM after 24 hrs relative to control; format: functional; outline: as §2
Danio rerio [5] = species: Danio rerio; experiment: Antiangiogenic activity in fli-1:enhanced GFP expressing transgenic zebrafish embryo assessed as inhibition of neovacularisation at 40 uM after 24 hrs relative to control; format: functional; outline: as §2

SMILES | IC50 (HUVEC) | IC50 (A549) | IC50 (HepG2) | IC50 [1] | inhibition (Danio rerio [2]) | inhibition (INH) (Danio rerio [3]) | inhibition (INH) (Danio rerio [4]) | inhibition (INH) (Danio rerio [5]) | inhibition (Danio rerio [3]) | inhibition (INH) (Danio rerio [2])
C=CCc1ccc(O)c(-c2ccc(OCCC)c(CC=C)c2)c1 | 89.3 µM | 82.4 µM | > 130 µM | 64.8 µM | – | – | – | – | – | –
C=CCc1ccc(O)c(-c2ccc(O)cc2)c1 | 64.3 µM | 76.2 µM | 89 µM | > 100 µM | inactive | <25% | <25% | – | – | –
C=CCc1cc(CO)c(O)c(-c2cc(CO)c(O)c(CC=C)c2)c1 | > 100 µM | > 123 µM | > 123 µM | > 123 µM | – | – | – | – | – | –
C=CCc1cc(-c2cccc(NC(C)=O)c2)ccc1OC | > 100 µM | > 100 µM | 60.1 µM | 65.1 µM | – | – | – | – | – | –
C=CCc1cc(CO)c(O)c(-c2ccc(O)c(CC=C)c2)c1 | > 100 µM | > 135 µM | > 135 µM | > 135 µM | – | – | – | – | – | –
C=CCc1cc(-c2ccc(OC)c(OC)c2)ccc1O | > 100 µM | > 100 µM | > 100 µM | > 100 µM | – | – | – | – | – | –
C=CCc1ccc(O)c(-c2ccc(OCC)c(CC=C)c2)c1 | 67.1 µM | 51 µM | 73.8 µM | 61.6 µM | – | – | – | – | – | –
C=CCc1ccc(OCC(=O)OCC)c(-c2ccc(OCC(=O)OCC)c(CC=C)c2)c1 | > 100 µM | > 91.3 µM | 68.9 µM | > 91.3 µM | – | – | – | – | – | –
C=CCc1ccc(OC)c(-c2ccc(OC)c(CC=C)c2)c1 | > 100 µM | – | > 136 µM | > 136 µM | – | – | – | – | – | –
C=CCOc1ccc(-c2ccc(OC)cc2)cc1CC=C | > 100 µM | > 100 µM | > 100 µM | > 100 µM | – | – | – | – | – | –
C=CCc1cc(C=O)c(OCC(=O)OCC)c(-c2ccc(OCC(=O)OCC)c(CC=C)c2)c1 | 86.9 µM | > 85.8 µM | > 85.2 µM | 26.1 µM | – | – | – | – | – | –
C=CCc1cc(-c2ccc(C(F)(F)F)cc2)ccc1OC | > 100 µM | > 100 µM | 89 µM | 78.8 µM | – | – | – | – | – | –
C=CC(C)(C)c1cc(-c2cccc([N+](=O)[O-])c2)ccc1O | 77 µM | 64 µM | 56 µM | 45.1 µM | inactive | – | <25% | <25% | inactive | –
C=CCc1cc(-c2ccccc2C(F)(F)F)ccc1O | 82 µM | 59.7 µM | 52.4 µM | 60.3 µM | inactive | <25% | <25% | <25% | – | –
C=CCc1cc(C=O)c(OC)c(-c2ccc(OC)c(CC=C)c2)c1 | 39.1 µM | 42.6 µM | 53.9 µM | 40.8 µM | – | <25% | <25% | <25% | – | <25%
C=CCc1cc(-c2ccc(OC)cc2)ccc1OC | > 100 µM | > 100 µM | > 100 µM | > 100 µM | – | – | – | – | – | –
C=CCc1ccc(OC(C)C)c(-c2ccc(O)c(CC=C)c2)c1 | 65.5 µM | 53.2 µM | 63.5 µM | 48.4 µM | – | <25% | <25% | <25% | – | <25%
C=CCc1ccc(OCC)c(-c2ccc(OCC)c(CC=C)c2)c1 | > 100 µM | > 124 µM | > 124 µM | > 124 µM | – | – | – | – | – | –
C=CCc1ccc(OC(C)C)c(-c2ccc(OC(C)C)c(CC=C)c2)c1 | > 100 µM | > 114 µM | > 114 µM | > 114 µM | – | – | – | – | – | –
C=CCc1cc(-c2ccc(OC)cc2)ccc1O | > 100 µM | > 100 µM | > 100 µM | > 100 µM | – | – | – | – | – | –
C=CCc1ccc(OC)c(-c2cccc([N+](=O)[O-])c2)c1 | > 100 µM | > 100 µM | > 100 µM | 89.4 µM | – | – | – | – | – | –
C=CCc1cc(-c2cccc([N+](=O)[O-])c2)ccc1O | > 100 µM | > 100 µM | > 100 µM | > 100 µM | – | – | – | – | – | –

SMILES | IC50 (HUVEC) | IC50 (A549) | IC50 (HepG2) | IC50 [1] | inhibition (Danio rerio [2]) | inhibition (INH) (Danio rerio [3]) | inhibition (INH) (Danio rerio [4]) | inhibition (INH) (Danio rerio [5]) | inhibition (Danio rerio [3]) | inhibition (INH) (Danio rerio [2])
C=CCc1ccc(OCCC)c(-c2ccc(OCCC)c(CC=C)c2)c1 | > 100 µM | > 114 µM | > 114 µM | > 114 µM | – | – | – | – | – | –
C=CCc1ccc(OCC)c(-c2ccc(O)c(CC=C)c2)c1 | 68.2 µM | 81.6 µM | 71.5 µM | 67.6 µM | – | – | – | – | – | –
C=CCc1ccc(OC)c(-c2ccc(OC)cc2)c1 | > 100 µM | 95.4 µM | > 100 µM | 71.1 µM | – | – | – | – | – | –
C=CCc1cc(-c2ccc(F)cc2)ccc1O | > 100 µM | > 100 µM | > 100 µM | > 100 µM | – | – | – | – | – | –
C=CCc1ccc(O)c(-c2cccc([N+](=O)[O-])c2)c1 | 79.1 µM | > 100 µM | 62.3 µM | 61.4 µM | inactive | <25% | <25% | – | – | –
C=CCc1ccc(OCCC)c(-c2ccc(O)c(CC=C)c2)c1 | 73.3 µM | 53.8 µM | 49.9 µM | 45.8 µM | inactive | <25% | <25% | <25% | – | –
C=CCc1cc(C=O)c(OCC)c(-c2ccc(OCC)c(CC=C)c2)c1 | 37.9 µM | 39 µM | 28.5 µM | 31.9 µM | inactive | <25% | <25% | <25% | – | –
C=CCc1cc(-c2ccc(OC)cc2OC)ccc1O | > 100 µM | > 100 µM | > 100 µM | > 100 µM | – | – | – | – | – | –
C=CCc1cc(-c2ccc(C(F)(F)F)cc2)ccc1O | 74 µM | 76 µM | 60.3 µM | 74.8 µM | inactive | <25% | <25% | <25% | – | –
C=CCc1cc(-c2cccc([N+](=O)[O-])c2)cc(CC=C)c1O | > 100 µM | 80 µM | 80.5 µM | 56.5 µM | inactive | <25% | <25% | <25% | – | –
C=CCc1ccc(OC)c(-c2ccc(O)c(CC=C)c2)c1 | 61.8 µM | – | 57.5 µM | 108 µM | – | – | – | – | – | –
C=CCOc1ccc(-c2cccc([N+](=O)[O-])c2)cc1CC=C | > 100 µM | > 100 µM | > 100 µM | > 100 µM | – | – | – | – | – | –
C=CCc1cc(-c2ccc(OC)cc2)cc(CC=C)c1O | > 100 µM | 75.6 µM | 69.2 µM | 60.3 µM | inactive | <25% | <25% | <25% | – | –
C=CCc1cc(-c2cccc([N+](=O)[O-])c2)ccc1OC | > 100 µM | > 100 µM | > 100 µM | > 100 µM | – | – | – | – | – | –
C=CCc1ccc(O)c(-c2ccc(OC(C)C)c(CC=C)c2)c1 | 70.5 µM | 42.7 µM | 48.4 µM | 49.1 µM | inactive | <25% | <25% | – | – | –
C=CCc1cc(-c2cc(F)cc(F)c2)ccc1O | 80 µM | > 100 µM | > 100 µM | 78.2 µM | – | <25% | <25% | <25% | – | <25%
C=CCc1cc(-c2cccc(SC)c2)ccc1O | > 100 µM | 66 µM | > 100 µM | > 100 µM | – | – | – | – | – | –
C=CCc1cc(-c2ccccc2)ccc1O | > 100 µM | > 100 µM | > 100 µM | > 100 µM | – | – | – | – | – | –
C=CCc1cc(-c2cccc(OC)c2)ccc1O | > 100 µM | > 100 µM | > 100 µM | > 100 µM | – | – | – | – | – | –
C=CC(C)(C)c1cc(-c2ccc(OC)cc2)ccc1O | > 100 µM | > 100 µM | 91 µM | > 100 µM | – | – | – | – | – | –
C=CCc1cc(-c2cccc(C(F)(F)F)c2)ccc1O | 76 µM | 73 µM | 58.3 µM | 65.9 µM | – | – | – | – | – | –
